According to ChEMBL document CHEMBL3352188, “Synthesis, antimicrobial and molecular docking studies of enantiomerically pure N-alkylated β-amino alcohols from phenylpropanolamines” (2014):

Assays:
Pseudomonas aeruginosa [1] = experiment: Antimicrobial activity against Pseudomonas aeruginosa MTCC 741 at 1 mg/disc after 24 hrs by disc diffusion assay; assay type: functional
Procedure, shortened: (§1)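 Disc diffusion on Mueller Hinton agar. Inoculum was grown in MHB for 24 h at 37 °C, swabbed onto the plates and dried for 10 min. Discs with 1 mg compound were left 30 min at room temperature for diffusion, then incubated at 37 °C for 24 h. Inhibition zone was read in mm; run twice. Solvent was the negative control, streptomycin the positive control.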

Candida albicans [2] = experiment: Antimicrobial activity against Candida albicans MTCC 227 at 1 mg/disc after 24 hrs by disc diffusion assay; assay type: functional
Malassezia pachydermatis [3] = experiment: Antimicrobial activity against Malassezia pachydermatis at 1 mg/disc after 24 hrs by disc diffusion assay; assay type: functional
Bacillus subtilis [4] = experiment: Antimicrobial activity against Bacillus subtilis MTCC 441 after 24 hrs by two fold dilution method; assay type: functional; details: MTCC 441, 24 h
Procedure, shortened: (§2)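 Broth two-fold serial dilution in 96-well plates from 1000 to 7.81 µg/mL, compound in DMSO (2%). Inoculum was grown in MHB for 24 h at 37 °C; plates were incubated 24 h at 37 °C. 5 µL of broth was spotted onto MHA; MIC was the lowest concentration with no visible growth on agar. Streptomycin was the positive control.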

Micrococcus luteus [5] = experiment: Antimicrobial activity against Micrococcus luteus MTCC 106 after 24 hrs by two fold dilution method; assay type: functional; details: MTCC 106, 24 h; procedure, shortened: as §2
Klebsiella aerogenes [6] = experiment: Antimicrobial activity against Enterobacter aerogenes MTCC 111 after 24 hrs by two fold dilution method; assay type: functional; details: MTCC 111, 24 h; procedure, shortened: as §2
Staphylococcus aureus [7] = experiment: Antimicrobial activity against Staphylococcus aureus MTCC 96 after 24 hrs by two fold dilution method; assay type: functional; details: MTCC 96, 24 h; procedure, shortened: as §2
Salmonella typhimurium [8] = experiment: Antimicrobial activity against Salmonella typhimurium MTCC 1251 after 24 hrs by two fold dilution method; assay type: functional, Salmonella enterica subsp. enterica serovar Typhimurium; details: Salmonella enterica, MTCC 1251, 24 h; procedure, shortened: as §2
Klebsiella pneumoniae [9] = experiment: Antimicrobial activity against Klebsiella pneumoniae MTCC 109 after 24 hrs by two fold dilution method; assay type: functional; details: MTCC 109, 24 h; procedure, shortened: as §2
Proteus vulgaris [10] = experiment: Antimicrobial activity against Proteus vulgaris MTCC 1771 after 24 hrs by two fold dilution method; assay type: functional; details: MTCC 1771, 24 h; procedure, shortened: as §2
Staphylococcus aureus [11] = experiment: Antimicrobial activity against methicillin-resistant Staphylococcus aureus MTCC 96 after 24 hrs by two fold dilution method; assay type: functional; details: MTCC 96, 24 h; procedure, shortened: as §2
[12] = system: Salmonella enterica subsp. enterica serovar Paratyphi B; experiment: Antimicrobial activity against Salmonella paratyphi B after 24 hrs by two fold dilution method; assay type: functional; procedure, shortened: as §2
Shigella flexneri [13] = experiment: Antimicrobial activity against Shigella flexneri MTCC 1457 after 24 hrs by two fold dilution method; assay type: functional; details: MTCC 1457, 24 h; procedure, shortened: as §2
Pseudomonas aeruginosa [14] = experiment: Antimicrobial activity against Pseudomonas aeruginosa MTCC 741 after 24 hrs by two fold dilution method; assay type: functional; details: MTCC 741, 24 h; procedure, shortened: as §2
Candida albicans [15] = experiment: Antimicrobial activity against Candida albicans MTCC 227 after 48 to 72 hrs by two fold dilution method; assay type: functional
Procedure, shortened: (§3)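 Yeast was grown in Sabouraud dextrose broth at 28 °C for 48 h and tested per CLSI reference methods. Two-fold serial dilutions from 1000 to 7.81 µg/mL, compound in DMSO (2%), in 96-well plates, incubated 48–72 h at 28 °C. MIC was the lowest concentration with no visible fungal growth. Ketoconazole was the positive control.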

Malassezia pachydermatis [16] = experiment: Antimicrobial activity against Malassezia pachydermatis after 48 to 72 hrs by two fold dilution method; assay type: functional; procedure, shortened: as §3
Bacillus subtilis [17] = experiment: Bactericidal activity against Bacillus subtilis MTCC 441 after 24 hrs by two fold dilution method; assay type: functional; details: MTCC 441, 24 h
Procedure, shortened: (§4)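 Tubes held 5 mL MHB with two-fold dilutions from 1000 to 7.81 µg/mL and were inoculated with 5 × 10^5 to 1 × 10^6 cells in 0.1 mL MHB, incubated without shaking. Turbidity was checked at 20 h, tubes vortexed and re-incubated 4 h.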

Micrococcus luteus [18] = experiment: Bactericidal activity against Micrococcus luteus MTCC 106 after 24 hrs by two fold dilution method; assay type: functional; details: MTCC 106, 24 h; procedure, shortened: as §4
Klebsiella aerogenes [19] = experiment: Bactericidal activity against Enterobacter aerogenes MTCC 111 after 24 hrs by two fold dilution method; assay type: functional; details: MTCC 111, 24 h; procedure, shortened: as §4
Staphylococcus aureus [20] = experiment: Bactericidal activity against Staphylococcus aureus MTCC 96 after 24 hrs by two fold dilution method; assay type: functional; details: MTCC 96, 24 h; procedure, shortened: as §4
Salmonella typhimurium [21] = experiment: Bactericidal activity against Salmonella typhimurium MTCC 1251 after 24 hrs by two fold dilution method; assay type: functional, Salmonella enterica subsp. enterica serovar Typhimurium; details: Salmonella enterica, MTCC 1251, 24 h; procedure, shortened: as §4
Klebsiella pneumoniae [22] = experiment: Bactericidal activity against Klebsiella pneumoniae MTCC 109 after 24 hrs by two fold dilution method; assay type: functional; details: MTCC 109, 24 h; procedure, shortened: as §4
Proteus vulgaris [23] = experiment: Bactericidal activity against Proteus vulgaris MTCC 1771 after 24 hrs by two fold dilution method; assay type: functional; details: MTCC 1771, 24 h; procedure, shortened: as §4
Staphylococcus aureus [24] = experiment: Bactericidal activity against methicillin-resistant Staphylococcus aureus MTCC 96 after 24 hrs by two fold dilution method; assay type: functional; details: MTCC 96, 24 h; procedure, shortened: as §4
[25] = system: Salmonella enterica subsp. enterica serovar Paratyphi B; experiment: Bactericidal activity against Salmonella paratyphi B after 24 hrs by two fold dilution method; assay type: functional; procedure, shortened: as §4
Shigella flexneri [26] = experiment: Bactericidal activity against Shigella flexneri MTCC 1457 after 24 hrs by two fold dilution method; assay type: functional; details: MTCC 1457, 24 h; procedure, shortened: as §4
Pseudomonas aeruginosa [27] = experiment: Bactericidal activity against Pseudomonas aeruginosa MTCC 741 after 24 hrs by two fold dilution method; assay type: functional; details: MTCC 741, 24 h; procedure, shortened: as §4
Candida albicans [28] = experiment: Fungicidal activity against Candida albicans MTCC 227 after 48 to 72 hrs by two fold dilution method; assay type: functional
Malassezia pachydermatis [29] = experiment: Fungicidal activity against Malassezia pachydermatis after 48 to 72 hrs by two fold dilution method; assay type: functional
Bacillus subtilis [30] = experiment: Antimicrobial activity against Bacillus subtilis MTCC 441 at 1 mg/disc after 24 hrs by disc diffusion assay; assay type: functional; procedure, shortened: as §1
Micrococcus luteus [31] = experiment: Antimicrobial activity against Micrococcus luteus MTCC 106 at 1 mg/disc after 24 hrs by disc diffusion assay; assay type: functional; procedure, shortened: as §1
Klebsiella aerogenes [32] = experiment: Antimicrobial activity against Enterobacter aerogenes MTCC 111 at 1 mg/disc after 24 hrs by disc diffusion assay; assay type: functional; procedure, shortened: as §1
Staphylococcus aureus [33] = experiment: Antimicrobial activity against Staphylococcus aureus MTCC 96 at 1 mg/disc after 24 hrs by disc diffusion assay; assay type: functional; procedure, shortened: as §1
Salmonella typhimurium [34] = experiment: Antimicrobial activity against Salmonella typhimurium MTCC 1251 at 1 mg/disc after 24 hrs by disc diffusion assay; assay type: functional, Salmonella enterica subsp. enterica serovar Typhimurium; procedure, shortened: as §1
Klebsiella pneumoniae [35] = experiment: Antimicrobial activity against Klebsiella pneumoniae MTCC 109 at 1 mg/disc after 24 hrs by disc diffusion assay; assay type: functional; procedure, shortened: as §1
Proteus vulgaris [36] = experiment: Antimicrobial activity against Proteus vulgaris MTCC 1771 at 1 mg/disc after 24 hrs by disc diffusion assay; assay type: functional; procedure, shortened: as §1
Staphylococcus aureus [37] = experiment: Antimicrobial activity against […] Staphylococcus aureus MTCC 96 at 1 mg/disc after 24 hrs by disc diffusion assay; assay type: functional; procedure, shortened: as §1
[38] = system: Salmonella enterica subsp. enterica serovar Paratyphi B; experiment: Antimicrobial activity against Salmonella paratyphi B at 1 mg/disc after 24 hrs by disc diffusion assay; assay type: functional; procedure, shortened: as §1
Shigella flexneri [39] = experiment: Antimicrobial activity against Shigella flexneri MTCC 1457 at 1 mg/disc after 24 hrs by disc diffusion assay; assay type: functional; procedure, shortened: as §1

| Structure (SMILES) | inhibition zone (IZ) (Pseudomonas aeruginosa [1]) | inhibition zone (IZ) (Candida albicans [2]) | inhibition zone (IZ) (Malassezia pachydermatis [3]) | MIC (Bacillus subtilis [4]) | MIC (Micrococcus luteus [5]) | MIC (Klebsiella aerogenes [6]) | MIC (Staphylococcus aureus [7]) | MIC (Salmonella typhimurium [8]) | MIC (Klebsiella pneumoniae [9]) | MIC (Proteus vulgaris [10]) | MIC (Staphylococcus aureus [11]) | MIC [12] | MIC (Shigella flexneri [13]) | MIC (Pseudomonas aeruginosa [14]) | MIC (Candida albicans [15]) | MIC (Malassezia pachydermatis [16]) | MBC (Bacillus subtilis [17]) | MBC (Micrococcus luteus [18]) | MBC (Klebsiella aerogenes [19]) | MBC (Staphylococcus aureus [20]) | further results |
| --- | --- | --- | --- | --- | --- | --- | --- | --- | --- | --- | --- | --- | --- | --- | --- | --- | --- | --- | --- | --- | --- |
| CC(C)C[C@H](C)N[C@H](C)[C@@H](O)c1ccccc1.Cl | 11 mm | 13 mm | 12 mm | 250 µg/mL | 250 µg/mL | 250 µg/mL | 250 µg/mL | 500 µg/mL | 250 µg/mL | 125 µg/mL | 125 µg/mL | 250 µg/mL | 250 µg/mL | 250 µg/mL | 250 µg/mL | 250 µg/mL | 250 µg/mL | 500 µg/mL | 250 µg/mL | 250 µg/mL | MBC (Salmonella typhimurium [21]): 500 µg/mL; MBC (Klebsiella pneumoniae [22]): 250 µg/mL; MBC (Proteus vulgaris [23]): 125 µg/mL; MBC (Staphylococcus aureus [24]): 250 µg/mL; MBC [25]: 500 µg/mL; MBC (Shigella flexneri [26]): 500 µg/mL; MBC (Pseudomonas aeruginosa [27]): 500 µg/mL; MFC (Candida albicans [28]): 250 µg/mL; MFC (Malassezia pachydermatis [29]): 250 µg/mL; inhibition zone (IZ) (Bacillus subtilis [30]): 12 mm; inhibition zone (IZ) (Micrococcus luteus [31]): 13 mm; inhibition zone (IZ) (Klebsiella aerogenes [32]): 12 mm; inhibition zone (IZ) (Staphylococcus aureus [33]): 13 mm; inhibition zone (IZ) (Salmonella typhimurium [34]): 10 mm; inhibition zone (IZ) (Klebsiella pneumoniae [35]): 13 mm; inhibition zone (IZ) (Proteus vulgaris [36]): 14 mm; inhibition zone (IZ) (Staphylococcus aureus [37]): 15 mm; inhibition zone (IZ) [38]: 10 mm; inhibition zone (IZ) (Shigella flexneri [39]): 10 mm |
| CC[C@@H](N[C@@H](C)[C@H](O)c1ccccc1)c1ccccc1.Cl | 18 mm | 22 mm | 24 mm | 31.2 µg/mL | 31.2 µg/mL | 31.2 µg/mL | 31.2 µg/mL | 31.2 µg/mL | 15.6 µg/mL | 31.2 µg/mL | 31.2 µg/mL | 62.5 µg/mL | 15.6 µg/mL | 62.5 µg/mL | 31.2 µg/mL | 31.2 µg/mL | 31.2 µg/mL | 62.5 µg/mL | 62.5 µg/mL | 31.2 µg/mL | MBC (Salmonella typhimurium [21]): 31.2 µg/mL; MBC (Klebsiella pneumoniae [22]): 15.6 µg/mL; MBC (Proteus vulgaris [23]): 31.2 µg/mL; MBC (Staphylococcus aureus [24]): 31.2 µg/mL; MBC [25]: 125 µg/mL; MBC (Shigella flexneri [26]): 31.2 µg/mL; MBC (Pseudomonas aeruginosa [27]): 62.5 µg/mL; MFC (Candida albicans [28]): 31.2 µg/mL; MFC (Malassezia pachydermatis [29]): 31.2 µg/mL; inhibition zone (IZ) (Bacillus subtilis [30]): 20 mm; inhibition zone (IZ) (Micrococcus luteus [31]): 21 mm; inhibition zone (IZ) (Klebsiella aerogenes [32]): 21 mm; inhibition zone (IZ) (Staphylococcus aureus [33]): 22 mm; inhibition zone (IZ) (Salmonella typhimurium [34]): 20 mm; inhibition zone (IZ) (Klebsiella pneumoniae [35]): 23 mm; inhibition zone (IZ) (Proteus vulgaris [36]): 21 mm; inhibition zone (IZ) (Staphylococcus aureus [37]): 20 mm; inhibition zone (IZ) [38]: 19 mm; inhibition zone (IZ) (Shigella flexneri [39]): 21 mm |
